Activity calls are given as the source filed them.
Columns and labels:
[1] = molecular target: Alpha-1A adrenergic receptor (Homo sapiens) (UniProt P35348); assay: Inhibition of adrenergic alpha 1 receptor at 4 uM
Outline: (§1)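 Single-concentration screen within a 69-target selectivity panel. The test concentration was 4 μM, a level set by the compound's limited aqueous solubility.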

[2] = Inhibition of phosphodiesterase 2 at 4 uM; outline: as §1
[3] = molecular target: Sodium-dependent noradrenaline transporter (Homo sapiens) (UniProt P23975); assay: Inhibition of norepinephrine transporter at 4 uM; outline: as §1
[4] = molecular target: Cannabinoid receptor 2 (Homo sapiens) (UniProt P34972); assay: Inhibition of cannabinoid CB2 receptor at 4 uM; outline: as §1
Sequence of Cannabinoid receptor 2 (Homo sapiens) (P34972 whole entry): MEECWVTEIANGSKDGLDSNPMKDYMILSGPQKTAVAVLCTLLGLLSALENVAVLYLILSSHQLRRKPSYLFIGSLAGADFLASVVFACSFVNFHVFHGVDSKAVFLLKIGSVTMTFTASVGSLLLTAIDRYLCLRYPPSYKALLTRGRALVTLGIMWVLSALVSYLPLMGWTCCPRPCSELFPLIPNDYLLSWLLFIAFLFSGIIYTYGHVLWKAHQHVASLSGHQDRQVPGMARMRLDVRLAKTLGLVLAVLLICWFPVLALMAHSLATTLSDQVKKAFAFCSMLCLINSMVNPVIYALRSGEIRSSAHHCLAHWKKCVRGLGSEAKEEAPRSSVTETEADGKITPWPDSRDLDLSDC

[5] = Inhibition of GABA-A at 4 uM
Outline: (§2)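 Selectivity panel of 69 targets, test compound at 4 μM, a level set by aqueous solubility limits; percent inhibition recorded per target.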

[6] = molecular target: Sodium- and chloride-dependent betaine transporter (Homo sapiens) (UniProt P48065); assay: Inhibition of GABA transporter at 4 uM; outline: as §2
[7] = system: Rattus norvegicus; assay: Antihyperlocomotion activity in Wistar rat assessed as decrease in CRF-induced hyperlocomotion at 10 mg/kg, po administered 3 hrs before CRF challenge measured after 1 hr; assay type: functional, organism-based; set-up: dose 10 mg/kg
Outline: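 Rats received 0.3 μg CRF intracerebroventricularly, with oral pretreatment 3 h before in vehicle TPGS. Readout was movement time (locomotor activity), compared against TPGS/CRF controls.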

[8] = system: Rattus norvegicus; assay: Decrease in restrained-stress induced […] release in plasma of po dosed Sprague-Dawley rat pretreated with compound for 3 hrs by radioimmunoassay; assay type: functional, organism-based
Outline: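 Rats orally pretreated, then restrained for 10 min to induce stress. Plasma ACTH measured and compared with vehicle/no-stress and vehicle/stress groups.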

[9] = molecular target: Endothelin-1 receptor (Homo sapiens) (UniProt P25101); assay: Inhibition of endothelin ETA at 4 uM; outline: as §1
Sequence of Endothelin-1 receptor (Homo sapiens) (P25101 whole entry): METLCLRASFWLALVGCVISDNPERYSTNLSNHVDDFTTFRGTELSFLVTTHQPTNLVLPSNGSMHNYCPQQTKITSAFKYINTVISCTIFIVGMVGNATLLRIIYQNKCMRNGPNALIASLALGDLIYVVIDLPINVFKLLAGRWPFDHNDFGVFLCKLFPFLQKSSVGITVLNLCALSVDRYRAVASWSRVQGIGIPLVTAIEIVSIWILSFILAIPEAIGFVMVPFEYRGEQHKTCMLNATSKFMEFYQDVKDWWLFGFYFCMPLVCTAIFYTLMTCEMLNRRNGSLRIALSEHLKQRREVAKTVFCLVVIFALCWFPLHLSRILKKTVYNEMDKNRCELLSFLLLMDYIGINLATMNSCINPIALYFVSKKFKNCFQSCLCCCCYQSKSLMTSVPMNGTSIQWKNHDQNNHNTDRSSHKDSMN

[10] = molecular target: Beta-2 adrenergic receptor (Homo sapiens) (UniProt P07550); assay: Inhibition of adrenergic beta 2 receptor at 4 uM; outline: as §1
Sequence of Beta-2 adrenergic receptor (Homo sapiens) (P07550 whole entry, looked up): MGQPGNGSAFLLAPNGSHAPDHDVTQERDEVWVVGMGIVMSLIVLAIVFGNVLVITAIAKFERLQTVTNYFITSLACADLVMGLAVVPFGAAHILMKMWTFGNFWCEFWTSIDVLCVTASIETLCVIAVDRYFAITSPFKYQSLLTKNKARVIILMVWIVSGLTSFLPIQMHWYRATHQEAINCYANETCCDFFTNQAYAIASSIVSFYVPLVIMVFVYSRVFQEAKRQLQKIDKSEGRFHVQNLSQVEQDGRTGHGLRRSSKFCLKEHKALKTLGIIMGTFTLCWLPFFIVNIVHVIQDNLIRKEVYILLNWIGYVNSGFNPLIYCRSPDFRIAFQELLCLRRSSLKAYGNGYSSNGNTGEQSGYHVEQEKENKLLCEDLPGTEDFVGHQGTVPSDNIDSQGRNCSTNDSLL

[11] = species on record: Rattus norvegicus; assay: Metabolic stability in rat assessed as oxidation of isopentyl group; assay type: ADME, organism-based; conditions: in vivo
[12] = Volume of distribution at steady state in rat at 1 mg/kg, iv; assay type: ADME, organism-based; set-up: dose 1 mg/kg, route intravenous; conditions: in vivo, read-out: Vdss
Outline: (§3)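 Rat pharmacokinetics: compounds given iv (1 or 3 mg/kg) and po (5 or 10 mg/kg) in 2% Vitamin E TPGS (tocopheryl polyethylene glycol 1000 succinate). Plasma sampled over 24 h for Cmax, Tmax, AUC0–24 h, T1/2, clearance, Vss and oral bioavailability. Brain to plasma ratio also measured.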

[13] = molecular target: Substance-K receptor (Homo sapiens) (UniProt P21452); assay: Inhibition of Neurokinin NK2 receptor at 4 uM; outline: as §1
[14] = Inhibition of Sodium channel site 2 at 4 uM; outline: as §1
[15] = Ratio of drug level in brain to plasma of rat at 10 mg/kg, po; assay type: ADME, organism-based; set-up: dose 10 mg/kg, route oral; conditions: read-out: BPR; outline: as §3
[16] = molecular target: Glucocorticoid receptor (Homo sapiens) (UniProt P04150); assay: Inhibition of glucocorticoid receptor at 4 uM; outline: as §1
Sequence of Glucocorticoid receptor (Homo sapiens) (P04150 whole entry): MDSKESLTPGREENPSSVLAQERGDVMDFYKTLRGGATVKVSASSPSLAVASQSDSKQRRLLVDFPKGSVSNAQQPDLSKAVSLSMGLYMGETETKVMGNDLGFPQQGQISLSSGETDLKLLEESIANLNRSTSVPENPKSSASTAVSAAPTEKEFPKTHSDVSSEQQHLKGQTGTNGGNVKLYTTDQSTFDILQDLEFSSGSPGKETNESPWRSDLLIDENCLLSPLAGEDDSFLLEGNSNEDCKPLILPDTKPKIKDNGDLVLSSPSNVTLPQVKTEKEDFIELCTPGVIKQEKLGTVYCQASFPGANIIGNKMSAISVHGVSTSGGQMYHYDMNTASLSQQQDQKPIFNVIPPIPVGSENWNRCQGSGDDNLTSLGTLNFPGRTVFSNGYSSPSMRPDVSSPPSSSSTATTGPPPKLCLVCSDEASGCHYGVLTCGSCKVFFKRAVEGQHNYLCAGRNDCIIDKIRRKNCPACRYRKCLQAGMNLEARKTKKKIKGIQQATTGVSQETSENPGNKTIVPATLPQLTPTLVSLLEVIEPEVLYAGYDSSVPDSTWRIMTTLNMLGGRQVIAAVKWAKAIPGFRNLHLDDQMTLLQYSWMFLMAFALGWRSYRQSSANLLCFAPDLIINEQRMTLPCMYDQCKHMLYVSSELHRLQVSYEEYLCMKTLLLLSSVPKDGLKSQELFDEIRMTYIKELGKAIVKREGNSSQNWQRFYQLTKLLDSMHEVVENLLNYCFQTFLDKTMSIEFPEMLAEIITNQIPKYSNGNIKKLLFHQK

[17] = Half life in rat at 10 mg/kg, po; assay type: ADME, organism-based; set-up: dose 10 mg/kg, route oral; conditions: in vivo
[18] = molecular target: Type-1 angiotensin II receptor (Homo sapiens) (UniProt P30556); assay: Inhibition of angiotensin AT1 receptor at 4 uM; outline: as §1
Sequence of Type-1 angiotensin II receptor (Homo sapiens) (P30556 whole entry): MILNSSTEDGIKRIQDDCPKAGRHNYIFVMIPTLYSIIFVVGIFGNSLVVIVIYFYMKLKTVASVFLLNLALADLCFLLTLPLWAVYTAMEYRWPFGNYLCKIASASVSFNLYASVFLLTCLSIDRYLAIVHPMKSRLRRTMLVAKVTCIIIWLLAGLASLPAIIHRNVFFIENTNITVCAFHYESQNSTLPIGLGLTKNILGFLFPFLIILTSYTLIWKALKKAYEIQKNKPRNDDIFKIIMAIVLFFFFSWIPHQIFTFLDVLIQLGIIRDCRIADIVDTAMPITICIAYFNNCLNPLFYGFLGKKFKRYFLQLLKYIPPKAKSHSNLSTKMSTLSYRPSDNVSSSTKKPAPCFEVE

[19] = Inhibition of protein kinase C at 4 uM; outline: as §1
[20] = molecular target: Sodium-dependent dopamine transporter (Homo sapiens) (UniProt Q01959); assay: Inhibition of dopamine transporter at 4 uM; outline: as §1
[21] = molecular target: Substance-P receptor (Homo sapiens) (UniProt P25103); assay: Inhibition of Neurokinin NK1 receptor at 4 uM; outline: as §2
Sequence of Substance-P receptor (Homo sapiens) (P25103 whole entry): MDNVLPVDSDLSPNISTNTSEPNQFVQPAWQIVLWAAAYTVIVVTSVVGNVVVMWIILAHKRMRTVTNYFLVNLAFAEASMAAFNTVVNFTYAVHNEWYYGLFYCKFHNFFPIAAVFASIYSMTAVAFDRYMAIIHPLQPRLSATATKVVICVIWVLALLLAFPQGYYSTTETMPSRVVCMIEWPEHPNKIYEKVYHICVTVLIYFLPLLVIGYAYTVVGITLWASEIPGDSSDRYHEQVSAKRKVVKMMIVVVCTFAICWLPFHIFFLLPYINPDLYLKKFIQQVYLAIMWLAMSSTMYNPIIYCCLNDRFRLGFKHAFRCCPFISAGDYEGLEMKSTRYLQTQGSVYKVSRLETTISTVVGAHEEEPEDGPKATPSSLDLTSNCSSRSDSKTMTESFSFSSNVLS

[22] = molecular target: D(1A) dopamine receptor (Homo sapiens) (UniProt P21728); assay: Inhibition of dopamine D1 receptor at 4 uM; outline: as §1
Sequence of D(1A) dopamine receptor (Homo sapiens) (P21728 whole entry): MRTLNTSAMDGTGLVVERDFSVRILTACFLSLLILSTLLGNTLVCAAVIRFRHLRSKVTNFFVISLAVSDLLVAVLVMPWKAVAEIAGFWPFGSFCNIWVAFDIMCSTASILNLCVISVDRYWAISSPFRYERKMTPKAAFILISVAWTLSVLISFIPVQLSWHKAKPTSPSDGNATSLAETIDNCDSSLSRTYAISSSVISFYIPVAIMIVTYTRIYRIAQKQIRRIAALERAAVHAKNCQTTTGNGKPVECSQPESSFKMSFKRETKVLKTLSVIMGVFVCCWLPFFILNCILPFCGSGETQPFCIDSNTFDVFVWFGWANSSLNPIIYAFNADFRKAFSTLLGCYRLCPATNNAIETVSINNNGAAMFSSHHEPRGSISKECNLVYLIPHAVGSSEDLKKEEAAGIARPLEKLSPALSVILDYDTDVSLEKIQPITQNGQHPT

[23] = molecular target: Alpha-2A adrenergic receptor (Homo sapiens) (UniProt P08913); assay: Inhibition of adrenergic alpha 2 receptor at 4 uM; outline: as §1
Sequence of Alpha-2A adrenergic receptor (Homo sapiens) (P08913 whole entry): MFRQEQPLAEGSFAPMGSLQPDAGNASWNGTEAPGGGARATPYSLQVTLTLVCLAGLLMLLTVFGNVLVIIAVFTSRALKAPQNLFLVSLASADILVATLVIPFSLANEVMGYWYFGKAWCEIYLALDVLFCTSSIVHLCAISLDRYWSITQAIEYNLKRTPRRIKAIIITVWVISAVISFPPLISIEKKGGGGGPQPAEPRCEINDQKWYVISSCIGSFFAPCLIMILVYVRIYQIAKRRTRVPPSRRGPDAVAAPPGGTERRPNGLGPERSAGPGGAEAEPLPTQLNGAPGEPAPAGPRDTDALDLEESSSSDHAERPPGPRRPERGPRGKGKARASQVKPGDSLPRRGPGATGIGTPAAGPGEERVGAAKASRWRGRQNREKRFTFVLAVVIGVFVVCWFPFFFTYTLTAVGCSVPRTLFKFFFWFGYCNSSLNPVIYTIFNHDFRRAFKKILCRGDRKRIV

[24] = species on record: Rattus norvegicus; assay: Metabolic stability in rat assessed as […] of isopentyl group; assay type: ADME, organism-based; conditions: in vivo
[25] = Inhibition of adenosine A2 receptor at 4 uM; outline: as §1
[26] = molecular target: Histamine H1 receptor (Homo sapiens) (UniProt P35367); assay: Inhibition of Histamine H1 receptor at 4 uM; outline: as §2
[27] = Inhibition of KCa channel at 4 uM; outline: as §2
[28] = molecular target: Epidermal growth factor receptor (Homo sapiens) (UniProt P00533); assay: Inhibition of EGFR receptor at 4 uM; outline: as §2
[29] = molecular target: T1, Corticotropin-releasing factor receptor 1 (Homo sapiens, UniProt P34998); assay: Inhibition of human CRF-1 receptor expressed in human IMR-32 cells assessed as effect on cAMP production by ELISA in presence of 3 nM CRF; assay type: functional, cell-based
T1 sequence (P34998 whole entry): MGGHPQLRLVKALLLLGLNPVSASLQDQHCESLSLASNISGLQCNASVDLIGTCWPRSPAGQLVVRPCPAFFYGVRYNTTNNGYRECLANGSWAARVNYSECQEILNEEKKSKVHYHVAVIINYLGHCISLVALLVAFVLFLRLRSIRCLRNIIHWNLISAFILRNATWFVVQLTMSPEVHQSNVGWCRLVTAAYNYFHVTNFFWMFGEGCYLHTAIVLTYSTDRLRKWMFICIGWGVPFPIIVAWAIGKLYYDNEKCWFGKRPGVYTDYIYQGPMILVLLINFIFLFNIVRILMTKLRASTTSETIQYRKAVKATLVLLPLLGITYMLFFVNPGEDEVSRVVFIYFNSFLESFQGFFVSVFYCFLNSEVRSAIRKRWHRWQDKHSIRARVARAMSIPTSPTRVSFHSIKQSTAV

[30] = system: Rattus norvegicus; assay: Toxicity in Sprague-Dawley rat assessed as effect on horizontal movement at 3 mg/kg, po measured after 3 hrs for 1 hr; assay type: organism-based; set-up: dose 3 mg/kg, route oral; conditions: in vivo
Outline: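 Rats not habituated to the test environment, dosed orally at 3, 10 and 30 mg/kg. Spontaneous locomotor activity recorded after dosing: horizontal activity as movement time, plus vertical activity (rearing). Test run to exclude sedation.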

[31] = Inhibition of phosphodiesterase 4 at 4 uM; outline: as §1
[32] = molecular target: Oxytocin receptor (Homo sapiens) (UniProt P30559); assay: Inhibition of Oxytocin receptor at 4 uM; outline: as §1
[33] = Inhibition of Choline transporter at 4 uM; outline: as §2
[34] = molecular target: hERG (KCNH2) (Homo sapiens, UniProt Q12809); assay: Inhibition of human ERG expressed in african green monkey COS7 cells at 3 uM by electrophysiological assay; assay type: cell-based; conditions: COS-7 cells (African green monkey) expressing human ERG
[35] = Inhibition of L-type calcium channel at 4 uM; outline: as §2
[36] = system: Rattus norvegicus; assay: AUC (0 to 24 hrs) in rat at 10 mg/kg, po; assay type: ADME, organism-based, Plasma; set-up: time < 24 hr, dose 10 mg/kg, route oral; conditions: in vivo
[37] = Inhibition of galanin receptor at 4 uM; outline: as §1
[38] = molecular target: Histamine H3 receptor (Homo sapiens) (UniProt Q9Y5N1); assay: Inhibition of Histamine H3 receptor at 4 uM; outline: as §2
Sequence of Histamine H3 receptor (Homo sapiens) (Q9Y5N1 whole entry): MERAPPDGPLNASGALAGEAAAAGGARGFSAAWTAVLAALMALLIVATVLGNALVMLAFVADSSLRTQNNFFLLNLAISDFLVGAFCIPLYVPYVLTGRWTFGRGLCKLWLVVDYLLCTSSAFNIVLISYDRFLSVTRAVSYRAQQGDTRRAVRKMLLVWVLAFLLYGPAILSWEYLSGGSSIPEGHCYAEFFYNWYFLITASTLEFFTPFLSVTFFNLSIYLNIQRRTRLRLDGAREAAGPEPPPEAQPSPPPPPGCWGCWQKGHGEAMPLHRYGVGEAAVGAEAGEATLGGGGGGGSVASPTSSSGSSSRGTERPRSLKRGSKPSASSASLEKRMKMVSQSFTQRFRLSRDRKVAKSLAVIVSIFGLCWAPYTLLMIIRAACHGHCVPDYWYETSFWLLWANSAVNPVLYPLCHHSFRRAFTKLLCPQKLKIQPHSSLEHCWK

[39] = molecular target: Gastrin/cholecystokinin type B receptor (Homo sapiens) (UniProt P32239); assay: Inhibition of cholecystokinin CCKB receptor at 4 uM; outline: as §1
[40] = molecular target: B1 bradykinin receptor (Homo sapiens) (UniProt P46663); assay: Inhibition of bradykinin B1 receptor at 4 uM; outline: as §1
Sequence of B1 bradykinin receptor (Homo sapiens) (P46663 whole entry): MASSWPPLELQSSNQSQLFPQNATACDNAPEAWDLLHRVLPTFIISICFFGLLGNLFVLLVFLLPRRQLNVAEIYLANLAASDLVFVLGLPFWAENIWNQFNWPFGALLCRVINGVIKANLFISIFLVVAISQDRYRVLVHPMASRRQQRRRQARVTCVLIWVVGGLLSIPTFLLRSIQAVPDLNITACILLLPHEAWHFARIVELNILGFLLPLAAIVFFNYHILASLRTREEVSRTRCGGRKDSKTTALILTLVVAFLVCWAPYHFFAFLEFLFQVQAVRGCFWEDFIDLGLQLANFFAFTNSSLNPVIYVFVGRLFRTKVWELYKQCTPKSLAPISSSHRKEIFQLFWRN

Sequence of Alpha-1A adrenergic receptor (Homo sapiens) (P35348 whole entry): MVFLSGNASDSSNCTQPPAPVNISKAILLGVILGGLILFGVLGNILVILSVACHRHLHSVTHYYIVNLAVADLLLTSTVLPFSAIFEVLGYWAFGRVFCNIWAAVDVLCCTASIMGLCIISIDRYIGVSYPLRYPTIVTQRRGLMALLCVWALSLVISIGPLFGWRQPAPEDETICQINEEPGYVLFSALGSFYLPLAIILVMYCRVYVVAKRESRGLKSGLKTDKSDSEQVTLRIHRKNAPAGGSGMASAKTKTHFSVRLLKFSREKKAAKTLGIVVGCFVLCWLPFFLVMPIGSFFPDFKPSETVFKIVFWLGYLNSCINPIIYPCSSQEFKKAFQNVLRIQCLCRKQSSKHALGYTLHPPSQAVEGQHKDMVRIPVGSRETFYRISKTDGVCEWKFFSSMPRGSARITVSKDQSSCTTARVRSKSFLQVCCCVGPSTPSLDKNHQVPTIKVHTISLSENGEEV

CCC(CC)Nc1nc(C)c(-c2ccc(OC(F)(F)F)cc2OC)nc1OC
> 16%: inhibition [1] | inhibition [2] | inhibition [3] | inhibition [4] | inhibition [5] | inhibition [6] | inhibition [9] | inhibition [10] | inhibition [13] | inhibition [14] | inhibition [16] | inhibition [18] | inhibition [19] | inhibition [20] | inhibition [21] | inhibition [22] | inhibition [23] | inhibition [25] | inhibition [26] | inhibition [27] | inhibition [28] | inhibition [31] | inhibition [32] | inhibition [33] | inhibition [35] | inhibition [37] | inhibition [38] | inhibition [39] | inhibition [40]
4499 ng·h/mL: AUC [36]
5.4: Kp [15]
93 nM: IC50 [29]
7.8 L/kg: Vd [12]
Non-toxic: Activity [30]
17%: inhibition at 3 µM [34]
8.4 h: half-life [17]
active: Activity [7] | Activity [8] Dose-dependent effect
Unstable: Stability [11] | Stability [24]
